Three molecules from ChEMBL document CHEMBL1909527, “Asymmetric synthesis and biological evaluation of N-cyclohexyl-4-[1-(2,4-dichlorophenyl)-1-(p-tolyl)methyl]piperazine-1-carboxamide as hCB1 receptor antagonists” (Eur J Med Chem, 2011) can be followed below.

For data set [1], the system named is Mus musculus. Briefly: Antiobesity activity in diet-induced obese C57BL/6J mouse assessed as reduction of body weight at 10 mg/kg, po qd for 35 days. Format: functional, organism-based. Details: dose 10 mg/kg. The essentials:
(§1)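 DIO mice aged 20–24 weeks, kept on high-fat diet throughout, group-housed at 25 °C on a 12 h/12 h light-dark cycle, conditioned to water gavage for 5 days. Dosed orally once daily for 35 days with vehicle (0.1% Tween 80) or compound at 10 mg/kg, 1 h before dark cycle; n = 9–10/group. Food intake and body weight measured weekly; visceral fat mass at study end.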

Data set [2] is described as follows: Oral bioavailability in Sprague-Dawley rat at 10 mg/kg by LC/MS/MS analysis. Format: ADME, organism-based. The note with it: in vivo. In a few lines:
(§2)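 Sprague-Dawley rats dosed orally at 10 mg/kg; blood drawn at various time points into lithium heparin tubes, centrifuged, plasma stored at −20 °C until analysis. Values are mean ± SEM of at least three experiments.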

Data set [3] can be described thus: Cmax in Sprague-Dawley rat at 10 mg/kg, po by LC/MS/MS analysis. The note with it: in vivo. Also on record: dose 10 mg/kg, route oral. Format: ADME, organism-based. In a few lines:
as §2

A short description of data set [4]: Tmax in Sprague-Dawley rat at 10 mg/kg, po by LC/MS/MS analysis. Format: ADME, organism-based. As to conditions: in vivo. Also on record: dose 10 mg/kg, route oral. The essentials:
as §2

Data set [5] relates to Mus musculus. Briefly: Antiobesity activity in diet-induced obese C57BL/6J mouse assessed as reduction in visceral fat mass at 10 mg/kg, po qd for 35 days. Format: functional, organism-based. Also on record: dose 10 mg/kg. In a few lines:
as §1

The test system of data set [6] is Mus musculus. Briefly: Antiobesity activity in diet-induced obese C57BL/6J mouse assessed as reduction in food intake at 10 mg/kg, po qd for 35 days. Format: functional, organism-based. Also on record: dose 10 mg/kg. The essentials:
as §1

A further data set deals with Cannabinoid receptor 2 (Homo sapiens, UniProt P34972). Kind of data set: Displacement of [3H]-CP-55940 from human CB2 receptor expressed in CHO cells pretreated for 10 mins measured after 3 hrs by scintillation counting. Format: cell-based. The essentials:
(§3)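 Whole-cell binding in CHO cells stably expressing hCB1 or hCB2, serum-starved in serum-free F12 for 3 h, pretreated with varying compound concentrations 10 min, then [3H]-CP-55940 added; 3 h at 37 °C. Cells washed 5× with warm PBS, lysed in PBS/1% SDS, bound radioactivity counted. Triplicate; Ki from nonlinear-regression IC50 via Cheng-Prusoff; mean ± SEM, n = 3 independent experiments.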

Data set [7] in a line: AUC (0 to infinity) in Sprague-Dawley rat at 10 mg/kg, po by LC/MS/MS analysis. As to conditions: plasma. The format is ADME, organism-based. Details: time infinity, dose 10 mg/kg, route oral. In a few lines:
as §2

For data set [8], the target named is T1, Cannabinoid receptor 1 (Homo sapiens, UniProt P21554). Briefly: Antagonist activity at human CB1 receptor expressed in CHO cells coexpressing Galpha15/16 assessed as inhibition of CP55940-induced Ca2+ release after 10 mins by micro plate reader assay. The format is functional, cell-based. In a few lines:
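CHO-hCB1 cells co-expressing Gα15/16 loaded with fluo-4 AM in HBSS (with […] sulfinpyrazone, pH 7.4) at 37 °C for 50 min, washed, then given test compound at various concentrations (DMSO final 1%) for 10 min at room temperature before CP55940 addition; intracellular calcium read at ex 485/em 525 nm. Triplicate; IC50 from dose-response curves, mean ± SEM, n = 3.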

Data set [9] in a line: Half life in Sprague-Dawley rat at 10 mg/kg, po by LC/MS/MS analysis. The format is ADME, organism-based. Also on record: dose 10 mg/kg, route oral. As to conditions: in vivo. The essentials: as §2
Data set [10] in a line: Ratio of drug level in brain to plasma in Sprague-Dawley rat at 10 mg/kg, po measured 9 hrs post dose by LC/MS/MS analysis. Format: ADME, organism-based. As to conditions: read-out: BPR. Details: dose 10 mg/kg, route oral. The essentials: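 Rats given 10 mg/kg orally and sacrificed at 3, 5 and 9 h post-dose; whole brain and blood collected and stored at −20 °C; brain/plasma ratio reported at 9 h. Mean ± SEM, at least three experiments.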

Data set [11] addresses T1, Cannabinoid receptor 1. Briefly: Displacement of [3H]-CP-55940 from human CB1 receptor expressed in CHO cells pretreated for 10 mins measured after 3 hrs by scintillation counting. Format: cell-based. In a few lines:
as §3
A general note: Loss of bound radioactivity is the signal in a displacement assay; it reports binding, not function.

Calls of active or inactive are those of the source. The calls are words filed in the database; no cut-off is given here.

T1 sequence (P21554 whole entry): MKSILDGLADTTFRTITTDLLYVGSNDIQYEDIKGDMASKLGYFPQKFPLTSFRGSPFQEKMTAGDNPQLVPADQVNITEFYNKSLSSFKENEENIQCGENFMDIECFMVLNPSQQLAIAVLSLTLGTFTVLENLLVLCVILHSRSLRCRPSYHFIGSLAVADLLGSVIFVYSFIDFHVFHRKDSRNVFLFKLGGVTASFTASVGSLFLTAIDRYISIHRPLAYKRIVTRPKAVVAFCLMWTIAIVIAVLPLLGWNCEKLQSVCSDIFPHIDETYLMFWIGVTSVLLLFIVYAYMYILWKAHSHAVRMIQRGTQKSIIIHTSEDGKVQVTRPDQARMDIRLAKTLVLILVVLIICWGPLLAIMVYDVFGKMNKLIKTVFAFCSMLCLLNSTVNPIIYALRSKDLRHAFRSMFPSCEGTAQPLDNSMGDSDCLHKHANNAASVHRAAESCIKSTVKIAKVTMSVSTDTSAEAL
Sequence of Cannabinoid receptor 2 (P34972 whole entry): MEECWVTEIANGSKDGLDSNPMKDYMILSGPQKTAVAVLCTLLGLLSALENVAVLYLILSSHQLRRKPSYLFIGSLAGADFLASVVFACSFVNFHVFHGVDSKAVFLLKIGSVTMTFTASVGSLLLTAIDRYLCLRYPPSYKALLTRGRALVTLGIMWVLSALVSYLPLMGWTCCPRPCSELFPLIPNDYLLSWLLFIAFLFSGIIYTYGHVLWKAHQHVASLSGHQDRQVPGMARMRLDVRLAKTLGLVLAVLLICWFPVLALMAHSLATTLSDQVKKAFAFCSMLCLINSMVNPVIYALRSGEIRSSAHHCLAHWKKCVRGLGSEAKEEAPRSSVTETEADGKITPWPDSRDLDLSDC

As to `Cc1ccc([C@H](c2ccc(Cl)cc2Cl)N2CCN(C(=O)NC3CCCCC3)CC2)cc1`, the outcome in the data set with Mus musculus [1] and in the data set on Mus musculus [5] was Active. The bioavailability (as a rule, dose-corrected exposure relative to a reference, in per cent) in data set [2] was determined as 15%. Besides, the Cmax (usually the maximum level reached in the sampled fluid or tissue) in data set [3] was determined as 116 ng/mL. Besides, the Tmax (commonly the time from dosing to the highest level) in data set [4] was 1.2 h. In addition, in the data set on Mus musculus [6], the outcome was inactive. The values for the inhibition constant (Ki) on Cannabinoid receptor 2 and at Cannabinoid receptor 1 [11] were 227 nM and 0.2 nM, respectively. For the same molecule, the area under the curve AUC(0-inf) (in general, the area under the concentration-time curve extrapolated to infinity) in data set [7] was determined as 655 ng·h/mL. The IC50 (in general, the concentration that gives 50% inhibition) at Cannabinoid receptor 1 [8] came out at 0.9 nM. For the same molecule, the half-life – broadly, the time in which the quantity being followed falls by half – in data set [9] was found to be 3.8 h. Also, the Kp at 9 h in [10] came to 0.88.

For the molecule `Cc1ccc([C@@H](c2ccc(Cl)cc2Cl)N2CCN(C(=O)NC3CCCCC3)CC2)cc1`, the outcome in the data set with Mus musculus [1] and with Mus musculus [6] was inactive. The same molecule had a bioavailability in data set [2] of 6%. Moreover, in data set [3], the concentration peaked (Cmax) at 128 ng/mL. Moreover, in data set [4], the Tmax came to 1.3 h. The Ki (as a rule, the dissociation constant of the complex between target and ligand, obtained from inhibition or displacement) on Cannabinoid receptor 2 was 242 nM; on Cannabinoid receptor 1 [11], 1.1 nM. Also, the AUC(0-inf) in data set [7] was 695 ng·h/mL. Further, the half-maximal inhibitory concentration (IC50) at Cannabinoid receptor 1 [8] came out at 21.5 nM. Also, in data set [9], the half-life amounted to 3.4 h. In [10], the Kp at 9 h was 1.42.

In turn, `Cc1ccc(C(c2ccc(Cl)cc2Cl)N2CCN(C(=O)NC3CCCCC3)CC2)cc1` (racemic) came in with a bioavailability in [2] of 8%. In addition, the Cmax in data set [3] amounted to 180 ng/mL. For the same molecule, in data set [4], the Tmax came out at 2.4 h. In data set [7], this molecule yielded an area under the curve AUC(0-inf) of 883 ng·h/mL. The molecule also gave a half-life in [9] of 2.3 h. Also, the Kp at 9 h in [10] stood at 0.91.
